Screening results (PubChem BioAssay)
A selection: hits, their analogues and other compounds. The true share with any hit is near 3.3%.
HGIII-sPLA2 inh = Blocks human group III sPLA2 activity; inhibition, % at 12.2 µM; QFRET BODIPY PC-A2 liposome hydrolysis, fluorescence; hit rate 0.56% among 370,000; Q9NZ20;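 active = inhibition above mean plus 3 SD of compounds lying within the high and low control bounds, cut at about 19% in these data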;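 note: 0% = median of test compound wells and 100% = no enzyme DMSO wells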
PfM18AAP inh = PfM18AAP enzyme inhibition; recombinant PfM18AAP, H-Glu-NHMec fluorogenic cleavage; inhibition, % at 7.35 µM; hit rate 1.2% among 290,000;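 active = inhibition above the campaign mean inhibition over all tested compounds plus 3 SD, cut at about 28% in these data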;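 note: 0% = plate median of test compound wells and 100% = 2 mM ZnCl2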
NRP1-CendR mod = NRP-1/CendR interaction modulation | inhibition, % at 25 µM | hit rate 0.85% among 360,000 | AID 602438 | FAM-RPARPAR peptide binding to NRP-1, fluorescence polarization;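 active = inhibition or corrected inhibition above about 18%, plus a signal ratio from 0.5 to 1.5, limit read from the data, passing the limit was not always enough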
Target sequence (O14786 whole entry, looked up): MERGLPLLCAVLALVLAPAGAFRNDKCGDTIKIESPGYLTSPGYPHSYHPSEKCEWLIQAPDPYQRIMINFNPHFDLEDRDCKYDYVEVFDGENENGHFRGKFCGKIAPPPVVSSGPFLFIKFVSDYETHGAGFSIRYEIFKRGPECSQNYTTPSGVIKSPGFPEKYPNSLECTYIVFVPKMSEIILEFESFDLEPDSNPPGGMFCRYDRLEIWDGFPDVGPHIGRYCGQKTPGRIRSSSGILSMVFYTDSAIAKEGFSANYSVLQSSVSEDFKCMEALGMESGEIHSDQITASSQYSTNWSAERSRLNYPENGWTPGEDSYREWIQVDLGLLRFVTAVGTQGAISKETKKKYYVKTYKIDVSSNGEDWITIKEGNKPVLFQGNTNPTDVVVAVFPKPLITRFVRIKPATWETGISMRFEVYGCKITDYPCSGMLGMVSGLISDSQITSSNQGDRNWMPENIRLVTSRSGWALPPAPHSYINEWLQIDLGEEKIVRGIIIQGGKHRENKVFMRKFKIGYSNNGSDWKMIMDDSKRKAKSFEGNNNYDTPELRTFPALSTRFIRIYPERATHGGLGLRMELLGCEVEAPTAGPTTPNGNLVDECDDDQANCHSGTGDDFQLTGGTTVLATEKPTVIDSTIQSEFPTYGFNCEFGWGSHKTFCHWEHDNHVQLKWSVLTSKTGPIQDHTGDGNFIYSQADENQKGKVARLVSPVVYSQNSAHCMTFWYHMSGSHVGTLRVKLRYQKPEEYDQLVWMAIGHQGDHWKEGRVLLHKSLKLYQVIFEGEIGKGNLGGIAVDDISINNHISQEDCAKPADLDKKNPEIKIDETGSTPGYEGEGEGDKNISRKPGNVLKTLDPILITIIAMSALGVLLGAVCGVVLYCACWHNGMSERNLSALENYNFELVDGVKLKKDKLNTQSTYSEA
m5-HT2A agonist = activates the mouse 5-HT2A serotonin receptor. hit rate 0.66% among 360,000. P35363. activation, % at 7.6 µM. CHO-K1 mHTR2A beta-arrestin complementation, luminescence; percent of 30 µM serotonin response;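 active = activation above a run cutoff, the mean activation of all tested compounds plus 3 SD, cut at about 14% in these data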;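 note: 0% = plate median of compound wells and 100% = 30 µM serotonin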
Hep lipid drop = modulators of hepatic lipid droplet formation; AML12 mouse hepatocytes, oleate lipid droplets, BODIPY imaging; inhibition, % at 6.5 µM; hit rate 0.4% among 240,000; AID 1656;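 active = lipid droplet intensity inhibited by at least 50%, with more than 500 cells counted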
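Assay system: AML12 hepatocytes (mouse); Probe or stimulus: oleic acid at 100 µM to induce lipid droplet formation; Dosing: compound at 6.5 µM only; Schedule: compound with oleate, overnight; Detection: fluorescence imaging, 20x objective, two fields per well; Measure: % inhibition of lipid droplet signal.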
Arr AP2 block = blocks beta-arrestin peptide binding to AP2 adaptin; FITC-arrestin peptide / GST-AP2 beads, flow cytometry; AP2 beta2 appendage carries R879A mutation; inhibition, % at 10 µM; hit rate 0.31% among 340,000;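 active = inhibition above a set limit, near 3 SD of compounds lacking own fluorescence, cut at about 54% in these data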;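 note: plate controls were DMSO wells for no effect and 5 µM unlabelled arrestin peptide for full effect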
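Assay system: GST-AP2 R879A bound to glutathione beads, E. coli-expressed; Medium: PBS with 0.05% Tween 20 and 0.1% BSA; Also added: fluorescein-tagged arrestin peptide at 50 nM final; Timing: 12 min plus 1 h, RT; Measured by: flow cytometry, FL1 (488/535 nm); Evaluation: percent drop in bead-associated FITC signal.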
Numbers without * were called inactive; · = no result shown; ! = repeats disagree.

SMILES	HGIII-sPLA2 inh	PfM18AAP inh	NRP1-CendR mod	m5-HT2A agonist	Hep lipid drop	Arr AP2 block
COc1cc(OC)cc(C(=O)N2CCN(C3CCC(C)CC3)CC2)c1 (stereo not drawn)	-3.6	·	-0.1	5.2	·	6.0
COC(=O)[C@]12C[C@H](CC(=O)NCC3CCCCC3)C(=O)N(Cc3ccc(Cl)cc3Cl)C1=C[C@H](COCc1ccccc1)O[C@@H]2C	5.2	·	·	·	·	·
Cc1ccccc1NC1=C/C(=N\S(=O)(=O)c2cccs2)c2ccccc2C1=O	-11.2	-1.8	4.4	-5.6	25.5	19.9
Cc1c(NC(=O)c2cc(-c3ccc(F)cc3)nc3ccccc23)c(=O)n(-c2ccccc2)n1C	1.4	·	13.9	-3.0	·	-4.2
O=c1cc[nH]c2ccc([N+](=O)[O-])cc12	0.1	-2.8	33.8*	-6.0	10.3	3.9
CC(N=Cc1cccc(O)c1O)c1ccccc1 (stereo not drawn)	·	30.9*	-10.3	-0.3	-4.2	3.4
Cc1ccc(OCCC(=O)OCC(=O)c2c(N)n(CC(C)C)c(=O)n(C)c2=O)cc1	-10.6	·	17.4*	2.2	·	-7.5
O=C(O)CSc1c(-c2ccccc2)[nH]c2ccccc12	1.3	1.3	-2.2	2.4	12.6	2.4
CC(=O)NC(c1ccccc1)c1nc(-c2cc3ccccc3o2)cs1 (stereo not drawn)	-2.5	·	-7.2	-6.2	·	·
NC(=S)N/N=C/c1ccc(-c2ccc([N+](=O)[O-])cc2)o1	12.1	42.2*	-43.4	-3.5	3.3	-9.1
CCCN1CCCCC(NC(=O)c2ccc(-c3ccccc3)cc2)C1=O (stereo not drawn)	6.5	·	·	·	·	·
O=C(NN=C1CCCCCCCCCCC1)c1ccccc1F	1.4	-0.7	28.5*	2.5	-4.5	-3.7
CCc1nnc(NC(=O)CSc2nnc(CCc3nc4ccccc4[nH]3)n2C)s1	5.7	1.7	19.0*	-1.6	·	-1.1
CC(=O)N1N=C(c2c(-c3ccccc3)c3cc(C)ccc3[nH]c2=O)CC1c1ccco1 (stereo not drawn)	-22.4	11.3	-2.7	2.9	9.5	7.4
CCOc1ccc(S(=O)(=O)Nc2cc(Sc3ncn[nH]3)c3oc(=O)sc3c2)cc1	·	29.1*	·	·	·	·
O=C1[C@H]2[C@H](C=CC[C@H]2C(=O)N2CCN(c3ccccc3)CC2)CCN1Cc1ccc(Cl)c(Cl)c1	-4.8	·	10.4	0.8	·	4.6
COCc1nnc(NC(=O)c2c(-c3c(Cl)cccc3Cl)noc2C)s1	-1.8	11.2	20.0*	0.1	2.1	-12.2
Cc1ccc(SCCN2CCN(C)CCC2=O)cc1	1.9	·	26.2*	-10.3	15.0	-11.4
O=S(=O)(Nc1nc(-c2sccc2Cl)cs1)c1cc(Cl)ccc1Cl	·	3.4	-73.0	19.6*	·	1.5
CCOC(=O)C1CCN(C(=O)c2ccc(Cl)c(S(=O)(=O)N3CCOCC3)c2)CC1	-5.5	-4.3	-9.8	-1.5	·	-2.9
Cc1ccc(NC(=O)OC2CC3CC2[C@H]2CCCCN2[C@H]3C)cc1 (stereo partly drawn)	7.2	·	·	·	·	·
CCc1nc2c(OCC(=O)N3CCOCC3)cccn2c1N(C=O)Cc1ccccc1	-2.0	·	-0.8	-3.6	·	·
Cc1ccc(C(C[N+](=O)[O-])c2c(C)[nH]n(-c3ccccc3)c2=O)cc1 (stereo not drawn)	3.6	24.7	16.6	-0.6	-20.6	7.7
CCOC(=O)C1CCN(Cc2ccc3ccccc3c2)CC1	-6.4	-3.8	30.8*	-4.1	-2.8	6.5
CCCc1nc2ccc(Cl)cn2c1Cc1ccsc1	-2.3	·	27.9*	-0.3	·	·
SMILES	HGIII-sPLA2 inh	PfM18AAP inh	NRP1-CendR mod	m5-HT2A agonist	Hep lipid drop	Arr AP2 block
CC(NC(=O)c1ccc2ccccc2n1)c1ccc(Br)cc1 (stereo not drawn)	-4.0	-4.1	9.7	-8.2	-15.9	22.2
O=C(Nc1ccccc1)c1cc(C2CCCCN2C(=O)OCCF)on1 (stereo not drawn)	-0.6	·	-3.7	7.7	·	·
C[C@@H]1CN([C@H](C)CO)C(=O)CCCn2cc(nn2)CO[C@H]1CN(C)S(=O)(=O)c1cccs1	2.1	·	9.8	-2.5	·	·
COCc1c(C(=O)OCC(=O)NCCc2ccc(S(N)(=O)=O)cc2)oc2ccccc12	4.4	·	20.8*	1.9	·	-18.0
CCN(CCn1cccn1)C(=O)CCc1nnc(Cc2c[nH]c3ccccc23)o1	3.9	-4.4	21.1*	3.9	-7.2	0.5
CCc1ccc(-c2ccc3nnc(SCC(N)=O)n3n2)cc1	-3.7	-1.4	23.8*	4.6	23.9	-5.6
O=C(NNC(=O)c1ccccc1O)c1cccc(Br)c1	-3.3	30.3*	-11.9	9.3	·	12.0
COc1ccccc1CN1CC(C(=O)NCCc2ccccc2Cl)CCC1=O (stereo not drawn)	4.1	-7.2	5.5	5.2	1.3	-5.9
COc1ccc(NC(=O)C2CCN(C(=O)Cc3ccccc3)CC2)cc1OC	1.5	-7.0	2.5	7.3	-7.6	10.0
O=C1CCCc2nc(N3CCN(c4ccccc4)CC3)ncc21	0.6	3.6	8.7	0.5	·	21.2
COc1cc(C(O)c2nc(-c3cccc(C#N)c3)cs2)ccc1F (stereo not drawn)	-3.6	·	10.4	0.4	·	·
O=C(O)c1ccc(CSc2nnc(COc3ccccc3)o2)cc1	-3.6	-1.5	21.8*	-7.1	0.0	-19.4
COC(=O)[C@]12C[C@H](CC(=O)N3CCCC3)C(=O)N(Cc3ccco3)C1=C[C@H](C(C)(C)C)O[C@@H]2C	-0.3	·	·	·	·	·
O=C(Nc1cccc(S(=O)(=O)N2CCCC2)c1)c1ccco1	-4.4	·	2.4	6.6	·	6.1
CC(c1ccncc1)C(C)c1ccncc1 (stereo not drawn)	7.1	·	23.0*	2.4	·	-3.7
CCOC(=O)N1CCN(C(=O)C[C@@H]2C[C@]3(C(=O)OCC)CCC4=C3N(CCC4)C2=O)CC1	7.7	·	·	·	·	·
Cc1ccc(S(=O)(=O)NC(=NC2CCCCC2)c2ccc(Cl)cc2)cc1	·	3.7	20.7*	-6.0	-16.5	-3.5
Oc1ccc(/C=N/NC(=S)N2CCOCC2)cc1	2.1	32.8*	2.0	5.3	-21.4	-5.6
COC(=O)C[C@@H]1C[C@@H]2c3cc(NS(=O)(=O)c4ccccc4)ccc3O[C@@H]2[C@@H](CO)O1	0.5	·	-3.9	0.0	·	·
COc1ccc(-c2ccc(OC)c(OC)c2OC)c(OC)c1OC	1.7	·	20.1*	8.8	·	0.4
Cc1nn(C(=O)c2nn(C)cc2[N+](=O)[O-])c(C)c1Br	-1.9	2.9	7.3	29.9*	3.5	7.1
COc1ccc(-n2nnnc2C(CCc2ccccc2)N2CCN(C/C=C/c3ccccc3)CC2)cc1 (stereo not drawn)	-17.5	·	24.0*	-1.8	·	·
COc1ccc(S(=O)(=O)N2CCCCC2c2cc(C(=O)N3CCOCC3)no2)cc1 (stereo not drawn)	6.1	·	-7.1	8.4	·	·
CC12CCC(C(=O)NCCCN3CCOCC3)(OC1=O)C2(C)C (stereo not drawn)	8.2	2.9	-6.2	2.3	·	10.4
CCC(=O)NCCCCNC(=O)CC	1.0	-3.8	32.8*	-1.2	-2.2	8.3
CCN(CC)Cc1cc(O)c(CN(CC)CC)cc1O	-4.0	29.2*	22.2	-0.2	-81.2	33.1
